Measured values of several laboratories.
Compare with care: the assays were run in different laboratories.

SMILES	system	conditions	measurement	value
CC(C)(C)c1sc2ncnc(Oc3c(F)cccc3OC(F)(F)F)c2c1-c1ccc(Cl)cc1	mouse, plasma	intravenous, 1 mg/kg	Vd	1.3 L/kg
C[C@@H]1COCCN1c1cc(=O)n2c(n1)N(Cc1cncc(Cl)c1)[C@H](C(F)(F)F)CC2	C57BL/6 mouse, plasma	intraperitoneal, 10 mg/kg, single dose	Vd	7.05 L/kg
OCc1nc2ccc(NCc3ccc(C(F)(F)F)cc3)cc2[nH]1	male BALB/c mouse, plasma	intravenous, 1 mg/kg	Vd	4 L/kg
CN(C)C(=O)c1cc2cnc(Nc3ccc(-c4ccc5c(=O)cc(N6CCOCC6)oc5c4)cc3)nc2n1C1CCCC1.Cl	BALB/c mouse, plasma	oral, 20 mg/kg	Vd/F	17.7 L/kg
NCc1cc2c(cc1F)C(=O)N(C1CCC(=O)NC1=O)C2 (centres unmarked)	male CD-1 mouse, plasma	intravenous, 1 mg/kg	Vd	6.5 L/kg
COCC(=O)N1CCc2[nH]c3c(Cl)c(Cl)ccc3c2[C@@H]1C	C57BL/6 mouse, blood	intravenous, 1 mg/kg	Vd	1.23 L/kg
O=C1CCC(N2Cc3cc(CO)c(F)cc3C2=O)C(=O)N1 (centres unmarked)	male CD-1 mouse, plasma	intravenous, 1 mg/kg	Vd	2.8 L/kg
CC(C)[C@@H](CS(=O)(=O)C(C)C)N1C(=O)[C@@](C)(CC(=O)O)C[C@H](c2cccc(Cl)c2)[C@H]1c1ccc(Cl)cc1	FVB mouse, plasma	oral, 20 mg/kg, single dose	Vd/F	12.2 L/kg
Cc1nc2ccc(OCc3ccc(C(F)(F)F)cc3)cc2[nH]1	male BALB/c mouse, plasma	oral, 10 mg/kg	Vd/F	7.35 L/kg
C=CCn1c(=O)c2cnc(Nc3ccc(N4CCN(C)CC4)cc3)nc2n1-c1ccc2c(n1)[C@@](O)(CC)CC2	mouse, plasma	intravenous, 3 mg/kg	Vd	3.4 L/kg
CCCC[C@@H](NC(=O)[C@@H](Cc1cn(C(=O)OC)c2ccccc12)NC(=O)[C@H](CC(C)(C)C)NC(=O)N1[C@H](C)CCC[C@@H]1C)C(=O)O	male CD-1 mouse, plasma	intravenous, 3 mg/kg	Vd	6.6 L/kg
